Test results as given in ChEMBL document CHEMBL4024751, “Hit-to-Lead Optimization and Discovery of 5-((5-([1,1'-Biphenyl]-4-yl)-6-chloro-1H-benzo[d]imidazol-2-yl)oxy)-2-methylbenzoic Acid (MK-3903): A Novel Class of Benzimidazole-Based Activators of AMP-Activated Protein Kinase” (J Med Chem, 2017).

Tests used:
AMPK alpha2/beta1/gamma1 = AMPK alpha2/beta1/gamma1 (Homo sapiens, UniProt P54619+P54646+Q9Y478); assay: (§1) Agonist activity at human recombinant phosphorylated AMPK complex 7 alpha2/beta1/gamma1 expressed in baculovirus infected Sf21 cells assessed as phosphorylation of 5-FAM-labeled SAMS substrate preincubated for 30 mins in presence of AMPK activator followed by substrate addition measured after 60 mins
In short: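 Recombinant phosphorylated human AMPK complex; agonist tested as a 10-point titration up to 50 μM (∼2 nM to 50 μM in some series, ∼0.8 nM to 16 μM in others). EC50 is the average of at least two experiments. Percent maximum activation is the highest activation seen over the titration range, or the level at 50 μM.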

[1] = biological target: T1, AMPK alpha2/beta1/gamma1 (Homo sapiens) (UniProt P54646+P54619+Q9Y478); assay: as §1, with “SAMS substrate at 50 uM preincubated for” for “SAMS substrate preincubated for”, “60 mins relative to AMP” for “60 mins”
In short: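 Activation of pAMPK7 is reported as percent activation at 50 μM, taken from 10-point titrations and averaged over at least two experiments.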

[2] = biological target: T1, AMPK alpha2/beta1/gamma1 (Homo sapiens); assay: as §1, with “SAMS substrate at 0.0008 to 16 uM preincubated for” for “SAMS substrate preincubated for”, “60 mins relative to AMP” for “60 mins”
In short: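 Recombinant human pAMPK7 was titrated at 10 points over about 0.8 nM to 16 μM. EC50 is the average of at least two experiments. Percent maximum activation is the highest activation seen within that range.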

[3] = biological target: T1, AMPK alpha2/beta1/gamma1 (Homo sapiens); assay: as §1, with “SAMS substrate at 0.002 to 50 uM preincubated for” for “SAMS substrate preincubated for”, “60 mins relative to AMP” for “60 mins”
In short: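 Recombinant human pAMPK complexes were titrated at 10 points over about 2 nM to 50 μM. EC50 is the average of at least two experiments. %max is the highest activation seen within that range.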

Mus musculus [4] = assay: Dose normalized AUC in po dosed C57BL/6 mouse administered via gavage by LC-MS/MS analysis; format: ADME, organism-based; settings: in vivo
In short: (§2)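 C57BL/6 mice were dosed 2 mg/kg IV and 10 mg/kg PO. Reported parameters: plasma clearance, Vdss, terminal t1/2, Cmax, tmax and oral bioavailability F. AUCN is the plasma AUC after PO dosing normalized to dose.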

[5] = Plasma clearance in C57BL/6 mouse by LC-MS/MS analysis; format: ADME; in short: as §2
[6] = Plasma clearance in BCRP knockout mouse by LC-MS/MS analysis; format: ADME
Mus musculus [7] = assay: In vivo agonist activity at AMPK in C57BL/6 mouse assessed as inhibition of de novo lipogenesis at 30 mg/kg, ip; format: functional; settings: C57BL/6, ip
Mus musculus [8] = assay: In vivo agonist activity at AMPK C57BL/6 mouse assessed as inhibition of de novo lipogenesis at 100 mg/kg, po administered via gavage; format: functional; settings: C57BL/6, po
[9] = Volume of distribution at steady state in C57BL/6 mouse by LC-MS/MS analysis; format: ADME; settings: in vivo, read-out: Vdss; in short: as §2
[10] = Apparent permeability of compound in pig LLC-PK1 cells by HPLC analysis; format: ADME, cell-based, Sus scrofa; settings: llc-pk1
In short: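 LLC-PK1 monolayer on polycarbonate filter. Compound in HBSS added to the apical or basolateral side. Both sides sampled at end of incubation and quantified by HPLC. Papp is the mean of A→B and B→A values.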

[11] = Oral bioavailability in BCRP knockout mouse by LC-MS/MS analysis; format: ADME, organism-based; settings: in vivo
[12] = Oral bioavailability in C57BL/6 mouse by LC-MS/MS analysis; format: ADME, organism-based; settings: in vivo; in short: as §2
[13] = Terminal half life in C57BL/6 mouse by LC-MS/MS analysis; format: ADME; settings: in vivo, read-out: beta t1/2 (converted); in short: as §2
Mus musculus [14] = assay: Dose normalized AUC in BCRP knockout mouse administered through oral gavage by LC-MS/MS analysis; format: ADME; settings: in vivo
[15] = Terminal half life in BCRP knockout mouse by LC-MS/MS analysis; format: ADME; settings: in vivo, read-out: beta t1/2 (converted)
[16] = Volume of distribution at steady state in BCRP knockout mouse by LC-MS/MS analysis; format: ADME; settings: in vivo, read-out: Vdss

T1 sequence (P54619 whole entry partner): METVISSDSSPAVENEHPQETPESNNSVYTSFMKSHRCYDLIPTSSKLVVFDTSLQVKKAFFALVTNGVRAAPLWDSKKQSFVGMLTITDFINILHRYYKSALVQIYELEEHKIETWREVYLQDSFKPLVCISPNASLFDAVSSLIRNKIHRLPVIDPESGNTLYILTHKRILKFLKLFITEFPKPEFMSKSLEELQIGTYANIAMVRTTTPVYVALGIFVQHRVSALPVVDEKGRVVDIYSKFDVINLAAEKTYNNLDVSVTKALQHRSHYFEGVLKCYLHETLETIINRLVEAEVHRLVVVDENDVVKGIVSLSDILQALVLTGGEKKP
T1 sequence (P54646 whole entry): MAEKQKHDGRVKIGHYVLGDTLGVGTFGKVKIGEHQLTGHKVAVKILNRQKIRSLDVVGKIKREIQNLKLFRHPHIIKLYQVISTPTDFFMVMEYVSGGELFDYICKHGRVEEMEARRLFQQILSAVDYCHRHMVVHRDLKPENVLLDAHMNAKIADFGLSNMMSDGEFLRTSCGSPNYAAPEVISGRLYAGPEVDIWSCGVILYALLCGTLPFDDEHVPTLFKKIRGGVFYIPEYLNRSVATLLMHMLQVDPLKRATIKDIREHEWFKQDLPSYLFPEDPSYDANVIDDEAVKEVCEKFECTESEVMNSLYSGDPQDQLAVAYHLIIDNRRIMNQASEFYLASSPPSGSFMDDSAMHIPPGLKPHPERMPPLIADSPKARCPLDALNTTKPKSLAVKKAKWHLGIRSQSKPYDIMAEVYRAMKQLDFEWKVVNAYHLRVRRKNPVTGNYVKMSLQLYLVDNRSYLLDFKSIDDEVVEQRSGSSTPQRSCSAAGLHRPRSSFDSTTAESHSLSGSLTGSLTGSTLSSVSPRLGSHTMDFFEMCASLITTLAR
T1 sequence (Q9Y478 2-270 partner limits assumed): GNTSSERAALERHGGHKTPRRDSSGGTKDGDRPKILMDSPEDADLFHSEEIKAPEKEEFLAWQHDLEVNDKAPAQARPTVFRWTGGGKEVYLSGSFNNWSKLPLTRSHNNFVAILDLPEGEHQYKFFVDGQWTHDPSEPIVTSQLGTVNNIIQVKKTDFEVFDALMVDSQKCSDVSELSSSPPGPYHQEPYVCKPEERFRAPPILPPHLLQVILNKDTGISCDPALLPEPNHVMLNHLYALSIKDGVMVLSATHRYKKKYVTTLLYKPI
Sequence of AMPK alpha2/beta1/gamma1 (P54646 whole entry): as the sequence (P54646 whole entry) above
Sequence of AMPK alpha2/beta1/gamma1 (P54619 whole entry): as the sequence (P54619 whole entry partner) above
Sequence of AMPK alpha2/beta1/gamma1 (Q9Y478 whole entry): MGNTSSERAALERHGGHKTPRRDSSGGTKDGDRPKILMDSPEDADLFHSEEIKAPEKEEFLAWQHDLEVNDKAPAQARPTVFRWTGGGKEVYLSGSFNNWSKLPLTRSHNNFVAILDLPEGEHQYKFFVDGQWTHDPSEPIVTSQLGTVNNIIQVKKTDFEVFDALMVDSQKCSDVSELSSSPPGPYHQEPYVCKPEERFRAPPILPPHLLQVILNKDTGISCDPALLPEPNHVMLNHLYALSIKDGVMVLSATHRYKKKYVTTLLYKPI

Row | Compound | EC50 (AMPK alpha2/beta1/gamma1) | %max [1] | other results
1 | O=C(O)c1cccc(Sc2nc3cc(Cl)c(Cl)cc3[nH]2)c1 | 7.4 µM | 150% | 
2 | O=C(O)c1ccccc1Sc1nc2cc(Cl)c(Cl)cc2[nH]1 | 8.1 µM | 130% | 
3 | O=C(O)c1cccc(Oc2nc3cc(-c4ccc(-c5ccccc5)cc4)c(Cl)cc3[nH]2)c1 | 0.061 µM |  | %max [2]: 260%
4 | Cc1ccc(Oc2nc3cc(-c4ccc(-c5ccn[nH]5)cc4)c(Cl)cc3[nH]2)cc1C(=O)O | 0.011 µM |  | %max [2]: 260%
5 | O=C(O)CSc1nc2cc(Cl)c(Cl)cc2[nH]1 | 4 µM | 130% | 
6 | O=C(O)CC[S+]([O-])c1nc2cc(Cl)c(Cl)cc2[nH]1 (configuration not stated) |  | 15% | 
7 | O=C(O)c1cccc(Sc2nc3cc(-c4ccc(-c5ccccc5O)cc4)c(Cl)cc3[nH]2)c1 | 0.029 µM |  | %max [3]: 100%
8 | O=C(O)CSc1nc2cc(C#Cc3ccccc3)c(Cl)cc2[nH]1 | 0.2 µM |  | %max [3]: 320%
9 | O=C(O)CCc1nc2ccccc2[nH]1 |  | 14% | 
10 | O=C(O)c1ccc(Sc2nc3cc(Cl)c(Cl)cc3[nH]2)cc1 |  | 35% | 
11 | Cc1ccc(Oc2nc3cc(C#Cc4ccccc4)c(Cl)cc3[nH]2)cc1C(=O)O | 0.007 µM |  | %max [2]: 240%
12 | Cc1cc2nc(CCC(=O)O)[nH]c2cc1C |  | 19% | 
13 | O=C(O)CCc1nc2cc(Cl)c(Br)cc2[nH]1 |  | 44% | 
14 | O=C(O)c1ccccc1-c1nc2cc(Cl)c(Cl)cc2[nH]1 |  | 6% | 
15 | O=C(O)CCSc1nc2cc(Cl)c(Cl)cc2[nH]1 | 8.5 µM | 130% | 
16 | Cc1ccc(Oc2nc3cc(-c4ccc(-c5ccccc5O)cc4)c(Cl)cc3[nH]2)cc1C(=O)O | 0.003 µM |  | %max [2]: 230%
17 | O=C(O)c1cccc(Sc2nc3cc(-c4ccc(-c5ccccc5)cc4)c(Cl)cc3[nH]2)c1 | 0.8 µM |  | %max [3]: 200%
18 | O=C(O)c1cc(Oc2nc3cc(-c4ccc(-c5ccccc5)cc4)c(Cl)cc3[nH]2)ccc1Cl | 0.032 µM |  | %max [2]: 310%
19 | Cc1ccc(Oc2nc3cc(-c4ccc5c(ccn5C)c4)c(Cl)cc3[nH]2)cc1C(=O)O | 0.002 µM |  | %max [2]: 340%
20 | O=C(O)CCc1nc2cc(Cl)c(Cl)cc2[nH]1 | 36 µM | 78% | 
21 | O=C(O)Cc1cccc(Sc2nc3cc(Cl)c(Cl)cc3[nH]2)c1 | 2.9 µM | 140% | 
22 | O=C(O)CCc1nc2cc(Cl)c(-c3ccccc3)cc2[nH]1 | 8 µM | 130% | 
23 | O=C(O)CCc1nc2cc(Cl)c(-c3ccc(-c4ccccc4)cc3)cc2[nH]1 | 6 µM | 130% | 
24 | O=C(O)c1cccc(-c2nc3cc(Cl)c(Cl)cc3[nH]2)c1 |  | 10% | 
25 | O=C(O)c1cc(Oc2nc3cc(C#Cc4ccccc4)c(Cl)cc3[nH]2)ccc1Cl | 0.015 µM |  | %max [2]: 250%
26 | O=C(O)c1csc(Sc2nc3cc(Cl)c(Cl)cc3[nH]2)n1 | 2.6 µM | 76% | 
27 | COc1ccc2[nH]c(CCC(=O)O)nc2c1 |  | 14% | 
28 | O=C(O)CCc1nc2cc(Cl)ccc2[nH]1 |  | 41% | 
29 | O=C(O)CSc1nc2cc(-c3ccc(-c4ccccc4)cc3)c(Cl)cc2[nH]1 | 0.15 µM |  | AUC/dose (Mus musculus [4]): 0.05 µM·kg·h/mg; clearance [5]: 60 mL/min/kg; %max [3]: 260%; clearance [6]: 2.9 mL/min/kg; inhibition in vivo at 30 mg/kg (Mus musculus [7]): 40%; inhibition in vivo at 100 mg/kg (Mus musculus [8]): 20%; Vd [9]: 6.7 L/kg; Papp [10]: Permeable; bioavailability [11]: 77%; bioavailability [12]: 7%; half-life [13]: 2.8 h; AUC/dose (Mus musculus [14]): 11.4 µM·kg·h/mg; half-life [15]: 10.8 h; Vd [16]: 2.6 L/kg
